Results published in ChEMBL document CHEMBL1125724, “Potential anti-AIDS agents. Synthesis and antiviral activity of naphthalenesulfonic acid derivatives against HIV-1 and HIV-2” (1991).
In brackets after ≈: the same amount, converted by molar mass.

Columns and labels:
[1] = target: Human immunodeficiency virus type 1 reverse transcriptase (Human immunodeficiency virus 1) (UniProt Q72547); test: Compound tested for % inhibition of cell-free HIV-1 Reverse Transcriptase at a concentration of 84 uM.
Outline: (§1)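 HIV-1 RT from partially purified, concentrated disrupted virions. Reaction at 37 °C for 30 min in 50 mM Tris-HCl pH 8.4, 2 mM DTT, 100 mM KCl, 10 mM MgCl2, 0.1% Triton X-100, with 1 µCi [methyl-3H]dTTP (30 Ci/mmol) and 0.01 unit poly(rA)·oligo(dT). Stopped with 5% TCA; precipitate collected on glass-fiber filters and counted by liquid scintillation. Experimental variation at most 10%.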

[2] = test system: Human immunodeficiency virus 1; test: Compound tested for % inhibition of giant cell formation at a concentration of 420 uM
MT4 [3] = test: Compound was evaluated for inhibitory effect against MT-4 cells of HIV-1 at a concentration of 0.8(3.4) ug/mL (uM).; format: functional, Homo sapiens
Outline: (§2)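 HIV-1 (HTLV-III_B) infected MT-4 cells at multiplicity of infection 0.02, incubated with a range of compound concentrations for 4 days. Viable cells counted by MTT method. Per-concentration inhibition of virus-induced cytopathogenicity; values are means of two separate experiments.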

MT4 [4] = test: Compound tested for its ability to reduce viability of mock-infected MT-4 cells.; format: functional; details: Homo sapiens, read-out: CD50 (the source's name)
Outline: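 Mock-infected MT-4 cells were incubated 4 days with a range of compound concentrations, and viability was read by MTT. CD50 is the 50% cytotoxic dose from reduced viability, given as the mean of two separate experiments.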

[5] = target: Human immunodeficiency virus type 1 reverse transcriptase (Human immunodeficiency virus 1) (UniProt Q72547); test: Inhibitory dose at a concentration of 2100 uM cell-free HIV-1 Reverse Transcriptase; outline: as §1
MT4 [6] = test: Compound tested for its inhibition of HIV-1 induced cytopathogenicity in MT-4 cells.; format: functional; details: Homo sapiens, read-out: ED50 (the source's name)
Outline: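 MT-4 cells infected with HIV-1 (HTLV-III_B) at MOI 0.02 and incubated 4 days with a range of compound concentrations. Viable cells were counted by MTT. ED50 is the 50% antiviral dose from inhibition of virus-induced cytopathogenicity, given as the mean of two separate experiments.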

MT4 [7] = test: Compound was evaluated for inhibitory effect against MT-4 cells of HIV-2 at a concentration of 20(84) ug/mL (uM).; format: functional, Homo sapiens
Outline: (§3)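 HIV-2 (ROD strain) infected MT-4 cells at multiplicity of infection 0.02, incubated with a range of compound concentrations for 4 days. Viable cells counted by MTT method. Per-concentration inhibition of virus-induced cytopathogenicity; values are means of two separate experiments.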

MT4 [8] = test: Compound was evaluated for inhibitory effect against MT-4 cells of HIV-1 at a concentration of 20(84) ug/mL (uM).; format: functional, Homo sapiens; outline: as §2
MT4 [9] = test: Compound was evaluated for inhibitory effect against MT-4 cells of HIV-2 at a concentration of 4(16.8) ug/mL (uM).; format: functional, Homo sapiens; outline: as §3
MT4 [10] = test: Compound was evaluated for inhibitory effect against MT-4 cells of HIV-1 at a concentration of 100(420) ug/mL (uM).; format: functional, Homo sapiens; outline: as §2
MT4 [11] = test: Cell viability at a concentration of 0.8(3.4) ug/mL (uM).; format: functional, Homo sapiens
MT4 [12] = test: Compound tested for its inhibition of HIV-2 induced cytopathogenicity in MT-4 cells.; format: functional; details: Homo sapiens, read-out: ED50 (the source's name)
Outline: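 MT-4 cells infected with HIV-2 (ROD) at MOI 0.02 and incubated 4 days with a range of compound concentrations. Viable cells were counted by MTT. ED50 is the dose giving 50% inhibition of virus-induced cytopathogenicity, given as the mean of two separate experiments.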

MT4 [13] = test: Compound was evaluated for inhibitory effect against MT-4 cells of HIV-2 at a concentration of 0.8(3.4) ug/mL (uM).; format: functional, Homo sapiens; outline: as §3
MT4 [14] = test: Cell viability at a concentration of 4(16.8) ug/mL (uM).; format: functional, Homo sapiens
[15] = target: Human immunodeficiency virus type 1 reverse transcriptase (Human immunodeficiency virus 1) (UniProt Q72547); test: Compound tested for % inhibition of cell-free HIV-1 Reverse Transcriptase at a concentration of 16.8 uM; outline: as §1
MT4 [16] = test: Cell viability at a concentration of 20(84) ug/mL (uM).; format: functional, Homo sapiens
MT4 [17] = test: Cell viability at a concentration of 100(420) ug/mL (uM).; format: functional, Homo sapiens
MT4 [18] = test: Compound was evaluated for inhibitory effect against MT-4 cells of HIV-2 at a concentration of 100(420) ug/mL (uM).; format: functional, Homo sapiens; outline: as §3
[19] = target: Human immunodeficiency virus type 1 reverse transcriptase (Human immunodeficiency virus 1) (UniProt Q72547); details: 350 uM
[20] = target: Human immunodeficiency virus type 1 reverse transcriptase (Human immunodeficiency virus 1) (UniProt Q72547); details: 350 uM; remark: listed apart in the source
[21] = target: Human immunodeficiency virus type 1 reverse transcriptase (Human immunodeficiency virus 1) (UniProt Q72547); details: 14 uM
[22] = target: Human immunodeficiency virus type 1 reverse transcriptase (Human immunodeficiency virus 1) (UniProt Q72547); details: 2.8 uM

Nc1cc(S(=O)(=O)O)c2ccccc2c1N
inhibition [1]: 1%
inhibition [2]: 0%
Inhibition (MT4 [3]): 0%
CC50 (MT4 [4]): 45 µg/mL (≈ 189 µM)
ID50 [5]: > 500 µg/mL
EC50 (MT4 [6]): > 45 µg/mL
Inhibition (MT4 [7]): 0%
Inhibition (MT4 [8]): 0%
Inhibition (MT4 [9]): 3%
Inhibition (MT4 [10]): 0%
Cell viability (MT4 [11]): 13
EC50 (MT4 [12]): > 45 µg/mL
Inhibition (MT4 [13]): 1%
Cell viability (MT4 [14]): 0
inhibition [15]: 2%
Cell viability (MT4 [16]): 1
Cell viability (MT4 [17]): 97
Inhibition (MT4 [18]): 0%

Cc1ccc(C(=O)Nc2ccc(S(=O)(=O)O)c3cc(S(=O)(=O)O)cc(S(=O)(=O)O)c23)cc1NC(=O)c1cccc(NC(=O)Nc2cccc(C(=O)Nc3cc(C(=O)Nc4ccc(S(=O)(=O)O)c5cc(S(=O)(=O)O)cc(S(=O)(=O)O)c45)ccc3C)c2)c1
inhibition [19]: 92%
ID50 [20]: 42 µg/mL (≈ 32.4 µM)
inhibition [21]: 22%
inhibition [22]: 18%
